Key:
MCF-7 cells = assay: MTT cytotoxicity, 72 h, MCF-7 breast cancer cells; format: cell-based, human; settings: read-out: IC50 (μM) ± S.D., MCF-7, MTT test
Summary of the method: (§1)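 Cells were kept in log phase at 37 °C, 5% CO₂, in RPMI-1640 with 10% fetal calf serum, penicillin/streptomycin and 2 mM L-glutamine. […] MTT read-out after 72 h exposure, absorbance 570 nm versus untreated wells. IC50 from 4-parameter logistic model; means of at least three independent experiments.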

LoVo cells [1] = assay: MTT cytotoxicity, 72 h, LoVo colon cancer cells; format: cell-based, human; settings: read-out: IC50 (μM) ± S.D., LoVo, MTT test, 2D monolayer
Summary of the method: as §1

U-1285 cells = assay: MTT cytotoxicity, 72 h, U-1285 small cell lung cancer cells; format: cell-based, human; settings: read-out: IC50 (μM) ± S.D., U-1285, MTT test
Summary of the method: as §1

[2] = test system: human cancer cell line panel; assay: MTT cytotoxicity across the in-house human cancer cell line panel; format: cell-based; settings: MTT test, 72 h
Summary of the method: as §1

PSN-1 cells = assay: MTT cytotoxicity, 72 h, PSN-1 pancreatic cancer cells; format: cell-based, human; settings: read-out: IC50 (μM) ± S.D., PSN-1, MTT test
Summary of the method: as §1

B-CPAP cells = assay: MTT cytotoxicity, 72 h, B-CPAP thyroid cancer cells; format: cell-based, human; settings: read-out: IC50 (μM) ± S.D., B-CPAP, MTT test
Summary of the method: as §1

LoVo cells [3] = assay: Hoechst 33258 staining, morphological analysis of cell death mode; format: cell-based, human; settings: 48 h with IC50
Summary of the method: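 LoVo cells were seeded at 5 × 10⁴ per well on tissue-culture slides, grown 24 h and washed twice with PBS. They were then treated with test compound, stained 5 min with 10 μg mL⁻¹ Hoechst 33258 in PBS, and examined for nuclear morphology by confocal microscopy at 40× and 10×.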

LoVo spheroids = assay: 3D spheroid culture, acid phosphatase; format: cell-based, human; settings: read-out: IC50 (μM) ± S.D., LoVo spheroids; 3D spheroids, 72 h, APH assay
Summary of the method: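 LoVo spheroids formed from 2.5 × 10³ cells per well in round-bottom non-treated wells, in phenol red free F-12 HAMs medium with 10% fetal calf serum plus 20% methyl cellulose stock solution. Test compound added from DMSO stock (final DMSO 0.5%) at increasing concentrations for 72 h. Viability by modified acid phosphatase assay at 405 nm. IC50 from 4-parameter logistic fit; means of at least three independent experiments.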

[4] = molecular target: protein disulfide isomerase (PDI) (Homo sapiens, UniProt P07237); assay: Cell-free PDI inhibition; format: biochemical
HEK-293 cells = assay: MTT cytotoxicity, 72 h, non-tumor HEK-293 embryonic kidney cells; format: cell-based, human
LoVo OXP cells = assay: MTT cytotoxicity, 72 h, oxaliplatin-resistant LoVo OXP colon cancer cells; format: cell-based, human
Summary of the method: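 Oxaliplatin-resistant LoVo OXP subline obtained by growing LoVo cells in increasing oxaliplatin concentrations, with 17 months of resistant-clone selection. Paired with parental LoVo cells in RPMI-1640 with 10% fetal calf serum and 2 mM L-glutamine. 72 h MTT exposure with test compound in DMSO (final 0.5%), absorbance 570 nm. IC50 fitted by 4-parameter logistic model from at least three independent experiments.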

protein disulfide isomerase (PDI), sequence (P07237 18-508): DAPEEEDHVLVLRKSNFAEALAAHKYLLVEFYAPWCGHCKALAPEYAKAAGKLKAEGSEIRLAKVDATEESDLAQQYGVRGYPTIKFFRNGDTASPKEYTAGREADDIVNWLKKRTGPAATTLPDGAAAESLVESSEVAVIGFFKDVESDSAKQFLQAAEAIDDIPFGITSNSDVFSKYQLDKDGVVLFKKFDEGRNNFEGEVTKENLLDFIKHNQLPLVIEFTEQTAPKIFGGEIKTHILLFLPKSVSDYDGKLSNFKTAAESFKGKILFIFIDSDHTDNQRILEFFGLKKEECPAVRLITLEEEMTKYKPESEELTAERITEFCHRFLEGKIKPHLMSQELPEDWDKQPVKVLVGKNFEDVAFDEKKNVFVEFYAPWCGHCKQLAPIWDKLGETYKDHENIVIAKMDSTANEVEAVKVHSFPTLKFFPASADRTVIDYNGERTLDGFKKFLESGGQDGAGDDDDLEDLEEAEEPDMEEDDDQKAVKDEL

SMILES | IC50 (MCF-7 cells) [µM] | IC50 (LoVo cells [1]) [µM] | IC50 (U-1285 cells) [µM] | cytotoxic effect against all tested cancer cell lines [2] | IC50 (PSN-1 cells) [µM] | IC50 (B-CPAP cells) [µM] | morphological changes (cell death mode) (LoVo cells [3]) | IC50 (LoVo spheroids) [µM] | reduction of PDI catalytic activity ([4]; highest tested dose (50 μM)) | IC50 ([4]; read-out: IC50 for PDI inhibition, cell-free, Proteostat kit) [µM] | S.I. = average IC50 normal cells/average IC50 for the malignant cells (HEK-293 cells; HEK-293 vs malignant cells) | IC50 (HEK-293 cells; read-out: IC50 (μM) ± S.D., HEK-293, MTT test, 72 h, non-tumor cells) [µM] | fold more effective than complex 2 (average IC50) [2] [fold] | IC50 ([2]; read-out: average IC50 across the human cancer cell lines) [µM] | R.F. = IC50 (resistant subline)/IC50 (wild-type cells) (LoVo OXP cells)
Cc1cc(C)n(C(C(=O)OC(C)C)n2nc(C)cc2C)n1 [L^2OiPr, [HC(3,5-Me2pz)2COO^iPr]] | > 50 | > 50 | > 50 | completely ineffective | > 50 | > 50 | – | – | – | – | – | – | – | – | –
C1N2CN3CN1CP(C2)C3.Cc1cc(C)n(C(C(=O)OC(C)C)n2nc(C)cc2C)n1.F[P-](F)(F)(F)(F)F.[Cu+] [compound 4, [Cu(L^2OiPr)(PTA)]PF6] | 14 ± 1.7 | 7.8 ± 1.5 | 11.9 ± 1.9 | – | 18.2 ± 0.8 | 14.3 ± 0.9 | no classical hallmarks of apoptosis | 144 ± 7.8 | about 80% | 13.7 | > 4.0 | > 50 | 2 | 12.3 | 1.9
N.N.[Cl][Pt][Cl] [Cisplatin, cisplatin, reference compound] | 13.9 ± 1.3 | 7.6 ± 1.5 | 2.1 ± 0.8 | – | 12.1 ± 2.8 | 18.5 ± 4.1 | classical morphological features of apoptosis induction | 60.6 ± 6.3 | – | – | – | – | – | – | –
O=C1[O][Pt]2([NH][C@@H]3CCCC[C@H]3[NH]2)[O]C1=O [Oxaliplatin, oxaliplatin, reference compound] | – | 1.1 ± 0.6 | – | – | – | – | – | – | – | – | – | – | – | – | 13
CC(C)OC(=O)C(n1cccn1)n1cccn1 [L^OiPr, [HC(pz)2COO^iPr]] | > 50 | > 50 | > 50 | completely ineffective | > 50 | > 50 | – | – | – | – | – | – | – | – | –

— article PMC11605304 (RSC Medicinal Chemistry, 2024)
